Molecules are shown by their SMILES. The source made the active and inactive calls. No cut-off for these calls is given here.

The subject of one experiment is SK-MES-1. Description: Antiproliferative activity against human SKMES1 cells after 72 hrs by MTS assay. The settings on record: SK-MES-1, 72 h. The format is functional, cell-based.
Experiment [1] deals with T1, Histone deacetylase (Homo sapiens) (UniProt Q13547+O15379+Q9UBN7+Q92769+Q9UQL6+Q8WUI4+Q9BY41+Q96DB2+P56524+Q9UKV0+Q969S8). The settings on record: DU-145, 0.5 to 1 uM.
Experiment [2] addresses T2, Protein deacetylase HDAC6 (Homo sapiens) (UniProt Q9UBN7).
T2 sequence (whole entry): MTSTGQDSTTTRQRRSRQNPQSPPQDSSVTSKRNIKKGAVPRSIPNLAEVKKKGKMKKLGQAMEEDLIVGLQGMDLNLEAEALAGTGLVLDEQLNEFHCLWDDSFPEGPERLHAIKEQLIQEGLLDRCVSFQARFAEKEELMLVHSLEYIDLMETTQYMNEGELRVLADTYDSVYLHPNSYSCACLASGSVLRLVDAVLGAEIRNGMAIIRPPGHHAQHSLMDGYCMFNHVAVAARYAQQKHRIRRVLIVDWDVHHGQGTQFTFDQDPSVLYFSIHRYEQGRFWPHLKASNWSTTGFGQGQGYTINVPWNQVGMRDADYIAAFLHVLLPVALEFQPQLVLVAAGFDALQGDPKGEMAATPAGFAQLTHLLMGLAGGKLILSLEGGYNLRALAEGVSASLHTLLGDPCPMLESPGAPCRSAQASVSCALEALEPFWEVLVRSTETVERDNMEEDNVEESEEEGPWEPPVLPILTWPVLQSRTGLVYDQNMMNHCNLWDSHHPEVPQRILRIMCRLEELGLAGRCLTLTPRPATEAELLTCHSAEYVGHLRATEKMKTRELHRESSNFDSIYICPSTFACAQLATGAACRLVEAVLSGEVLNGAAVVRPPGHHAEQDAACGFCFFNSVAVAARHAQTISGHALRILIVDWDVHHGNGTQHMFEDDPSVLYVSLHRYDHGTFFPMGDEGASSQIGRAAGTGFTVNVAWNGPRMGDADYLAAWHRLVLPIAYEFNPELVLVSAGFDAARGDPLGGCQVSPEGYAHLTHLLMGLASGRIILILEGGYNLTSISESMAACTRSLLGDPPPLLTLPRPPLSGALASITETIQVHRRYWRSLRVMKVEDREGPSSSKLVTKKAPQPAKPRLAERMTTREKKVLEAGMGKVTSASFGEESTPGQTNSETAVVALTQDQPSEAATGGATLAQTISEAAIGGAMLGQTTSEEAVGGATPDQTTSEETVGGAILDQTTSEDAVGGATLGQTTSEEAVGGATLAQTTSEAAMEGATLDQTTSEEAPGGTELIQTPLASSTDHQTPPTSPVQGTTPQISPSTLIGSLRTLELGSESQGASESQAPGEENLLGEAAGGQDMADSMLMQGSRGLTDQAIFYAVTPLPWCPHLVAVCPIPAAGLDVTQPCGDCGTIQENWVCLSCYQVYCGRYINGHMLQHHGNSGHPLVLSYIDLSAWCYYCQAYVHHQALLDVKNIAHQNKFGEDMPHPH
Description: Inhibition of HDAC6-mediated tubulin acetylation in human DU145 cells at 130 nM after 4 hrs by Western blot analysis. It is filed as cell-based. The settings on record: DU-145. The gist of the method:
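DU-145 cells passaged 24 h before dosing, then treated 4 h, with no more than 0.1% DMSO including controls. Lysis in RIPA buffer with protease inhibitors, protein quantified against a BSA standard, SDS-PAGE and transfer. Blots probed with rabbit anti-tubulin and mouse anti-acetyl tubulin, read by near-infrared imaging at 700/800 nm.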
For orientation: A western blot detects proteins with antibodies after separation by electrophoresis.

The target in the next experiment is T3, Histone deacetylase 8 (Homo sapiens, UniProt Q9BY41).
T3 sequence (Q9BY41 whole entry): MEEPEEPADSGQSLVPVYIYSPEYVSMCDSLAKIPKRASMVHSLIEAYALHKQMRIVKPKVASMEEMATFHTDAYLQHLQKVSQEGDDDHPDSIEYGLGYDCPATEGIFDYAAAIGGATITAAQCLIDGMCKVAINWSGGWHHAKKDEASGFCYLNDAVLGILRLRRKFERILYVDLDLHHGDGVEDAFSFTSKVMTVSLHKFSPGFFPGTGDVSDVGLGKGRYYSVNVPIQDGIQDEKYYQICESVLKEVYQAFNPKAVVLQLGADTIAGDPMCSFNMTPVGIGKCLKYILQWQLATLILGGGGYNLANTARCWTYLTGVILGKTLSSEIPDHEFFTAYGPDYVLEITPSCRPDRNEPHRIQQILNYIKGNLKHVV
Description: Inhibition of HDAC8 in human HeLa cell nuclear extract using Fluor de Lys as substrate after 15 mins by fluorometric analysis.

In experiment [3] the target is T4, Protein deacetylase HDAC6 (Homo sapiens, UniProt Q9UBN7).
T4 sequence (Q9UBN7 whole entry): T2 sequence (whole entry)
The experiment in a line: Inhibition of HDAC6 in human HeLa cell nuclear extract using Fluor de Lys as substrate after 15 mins by fluorometric analysis.

Experiment [4] has as its target T1, Histone deacetylase (Homo sapiens). Description: Inhibition of HDAC in human DU145 cells assessed as upregulation of p21 expression at IC50 concentration after 4 hrs by Western blot analysis relative to control. It is filed as cell-based. The settings on record: DU-145. Put shortly: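 Lysed in RIPA with protease inhibitors, cleared 14,000 RPM at 4°C. Immunoblotted, probing acetylated versus total tubulin; p21 also checked. Near-infrared detection at 700/800 nm.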

In general, IC50 refers to the concentration that gives 50% inhibition. Consider `COc1cccc2c1C(=O)c1c(O)c3c(c(O)c1C2=O)C[C@@](O)(C(C)=O)C[C@@H]3O[C@H]1C[C@H](NCc2ccc(NC(=O)CCCCCCC(=O)NO)cc2)[C@H](O)[C@H](C)O1`, for which the IC50 in the experiment on SK-MES-1 amounted to 470 nM; at Histone deacetylase 8 it was 220 nM; in experiment [3], 20 nM. For the same compound, the inhibition result in experiment [1] was “inactive”. Besides, the inhibition result in experiment [2] was “Active”. Besides, the outcome in experiment [4] was inactive.
